The values that follow come from ChEMBL document CHEMBL3784932, “Design, synthesis and docking studies of novel dipeptidyl boronic acid proteasome inhibitors constructed from αα- and αβ-amino acids” (Bioorg Med Chem Lett, 2016).

The nature of experiment [1]: Cytotoxicity against human RPMI8226 cells after 72 hrs by MTS assay. Type of experiment: functional, cell-based. Conditions: RPMI-8226, 72 h; call rule not given here. Summed up:
(§1)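 Cellular IC50 from a ten-concentration series, each concentration tested in triplicate.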

Experiment [2] concerns the target T1, Proteasome Macropain subunit MB1 (Homo sapiens, UniProt P28074).
T1 sequence (P28074 whole entry): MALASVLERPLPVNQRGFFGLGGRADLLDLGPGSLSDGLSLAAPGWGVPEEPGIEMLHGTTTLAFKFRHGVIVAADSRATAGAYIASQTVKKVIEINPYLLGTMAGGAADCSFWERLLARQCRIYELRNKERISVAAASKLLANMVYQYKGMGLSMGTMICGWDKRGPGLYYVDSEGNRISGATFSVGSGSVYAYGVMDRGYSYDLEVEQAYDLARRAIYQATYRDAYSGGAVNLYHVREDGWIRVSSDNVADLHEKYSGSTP
Nature of the experiment: Inhibition of chymotrypsin like activity of human erythrocyte-derived 20S proteasome preincubated for 10 mins using Suc-LLVY-AMC as substrate after 60 mins by fluorescence assay. The essentials: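 Enzymatic IC50 from eight inhibitor concentrations, each point assayed in duplicate; β5 (chymotrypsin-like) subunit of human proteasome.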

Experiment [3] in a line: Cytotoxicity against human U266 cells after 72 hrs by MTS assay. It counts as functional, cell-based. Conditions: U-266, 72 h. Summed up: as §1
A short description of experiment [4]: Cytotoxicity against human ARH77 cells after 72 hrs by MTS assay. Type of experiment: functional, cell-based. Conditions: ARH-77, 72 h. Summed up: as §1

`COCCC(=O)N[C@@H](Cc1ccccc1)C(=O)N[C@@H](CC(C)C)B(O)O`: the IC50 in experiment [1] came out at 7.32 nM; in experiment [2] (read-out: IC50), 8.47 nM; in experiment [3], 11.5 nM; in experiment [4] it was 9.03 nM.

Turning to `O=C(N[C@@H](Cc1ccccc1)C(=O)N[C@H](CB(O)O)c1ccccc1)c1cnccn1`, the IC50 result in experiment [2] is listed as “Not Active”.

Take `CC(C)C[C@H](NC(=O)[C@H](Cc1ccccc1)NC(=O)c1cnccn1)B(O)O` [BORTEZOMIB]: the IC50 turned out to be 5.73 nM in experiment [3] and 6.07 nM in experiment [4].

Take `O=C(N[C@@H](Cc1ccccc1)C(=O)N[C@@H](CCc1ccccc1)CB(O)O)c1cnccn1`: the IC50 entry in experiment [2] is reported as “Not Active”.

Consider `CC(C)C[C@@H](CB(O)O)NC(=O)[C@H](Cc1ccccc1)NC(=O)c1ccccc1`, for which the IC50 entry in experiment [2] is recorded as “Not Active”.

Regarding `CC(C)C[C@@H](NC(=O)CC(NC(=O)[C@H]1CCCc2ccccc21)c1cccc(F)c1)B(O)O` (some centres undefined), the IC50 in experiment [2] (read-out: IC50) amounted to 1.02 nM.

As for `O=C(N[C@@H](Cc1ccccc1)C(=O)N[C@H](CB(O)O)c1ccccc1)c1ccccc1`, in experiment [2], the IC50 result was “Not Active”.

On to `CC(C)C[C@H](NC(=O)[C@H](Cc1ccccc1)NC(=O)c1cccc2c1CCCC2)B(O)O`, for which, in experiment [2] (read-out: IC50), the IC50 turned out to be 1.6 nM.

In the case of `CC(C)C[C@@H](CB(O)O)NC(=O)[C@H](Cc1ccccc1)NC(=O)c1cnccn1`, the IC50 entry in experiment [2] is recorded as “Not Active”.

As to `COCC(=O)N[C@@H](Cc1ccccc1)C(=O)N[C@@H](CC(C)C)B(O)O`, the IC50 worked out at 4.56 nM in experiment [1], 6.31 nM in experiment [2] (read-out: IC50), 6.04 nM in experiment [3] and 5.72 nM in experiment [4].

Turning to `CC(C)C[C@H](NC(=O)[C@H](Cc1ccccc1)NC(=O)CC(C)(C)C)B(O)O`, the IC50 in experiment [2] (read-out: IC50) stood at 4.69 nM; in experiment [3], 8.01 nM; in experiment [4], 8.31 nM.

Regarding `CC(C)C[C@H](NC(=O)[C@H](Cc1ccccc1)NC(=O)C1CCCC1)B(O)O`, the values for the IC50 in experiment [2] (read-out: IC50), in experiment [3] and in experiment [4] were 4.82 nM, 2.48 nM and 3.87 nM, respectively.

As for `CC(C)C[C@H](NC(=O)[C@H](Cc1ccccc1)NC(=O)[C@H]1CCCc2ccccc21)B(O)O`, in experiment [2] (read-out: IC50), the IC50 worked out at 1.2 nM.

As for `O=C(N[C@@H](Cc1ccccc1)C(=O)N[C@@H](CCc1ccccc1)CB(O)O)c1ccccc1`, the IC50 entry in experiment [2] is “Not Active”.

As to `CCCC(=O)N[C@@H](Cc1ccccc1)C(=O)N[C@@H](CC(C)C)B(O)O`, the IC50 in experiment [1] is 5.61 nM; in experiment [2] (read-out: IC50) it was 6.94 nM; in experiment [3] it was 8.51 nM; in experiment [4], 7.87 nM.
